Records with an inconclusive call do not appear. Activity calls are given as the source filed them.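 How the source made its calls, unless noted: active means inhibition over a set limit, the all-compound mean plus 3 SD, in both replicate runs; inconclusive means over that limit in just one replicate run; inactive means at or under that limit in both runs.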
What was measured:
[1] = S. cerevisiae growth inhibition in permissive medium (OD615), pilot counter-assay for S. cerevisiae lifespan shortening project, permissive growth control (AID 705;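 active means growth inhibition above 25% in both replicates, a cutoff set 3 SD above the mean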); conditions: OD615, 24 h, at 10 µM, active compounds read high
Procedure, shortened: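 System: S. cerevisiae with engineered DeaD lifespan system / Measured by: absorbance (optical density) at 615 nm / Read-out: reduction in yeast growth (OD615) / Times: 4 h cell pre-growth, 24 h exposure at 30 °C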

[2] = S. cerevisiae growth inhibition in restrictive medium, OD615, pilot screen, restrictive growth control, yeast lifespan reduction project (AID 706;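 active means growth inhibition above a set limit, 3 SD over mean compound inhibition, in both replicates, cut at about 43% in these data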;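 further: modified DeaD lifespan yeast strain shifted to restrictive glucose medium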); conditions: OD615, 48 h, at 10 µM, active compounds read high
Procedure, shortened: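 System: Engineered S. cerevisiae DeaD strain | Buffer or medium: Glucose-based CSMM-D restrictive medium | Schedule: 4 h pre-incubation, 48 h exposure at 30 °C | Technique: Optical density at 615 nm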

[3] = doxorubicin toxicity protection in MRP-1 cells – H69AR cells, CellTiter-Glo, duplicate, MRP-1 activator project, pilot screen (AID 807;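 active means viability increase at or above a cutoff of the median across tested compounds plus 3 SD, cut at about 8.5% in these data, passing the limit was not always enough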;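 further: compound pretreatment 18-22 h then 72 h combined with doxorubicin; 0% = doxorubicin alone and 100% = vehicle without doxorubicin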); conditions: H69AR viability with doxorubicin, CellTiter-Glo luminescence; at 10 µM; active compounds read high
[4] = viability of HCT116 without oncogenic beta-catenin – human colon tumor cells, pilot screen (AID 823;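 active means cell viability at or below a set limit in both duplicate runs, the limit being the all-compound median minus 4 SD, cut at about 23% in these data, passing the limit was not always enough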;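 further: 0% = wells killed by 20 µM Hyamine and 100% = untreated DMSO cell wells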); conditions: HCT116 beta-catenin knockout viability, CellTiter-Glo, 60 h; at 10 µM; active compounds read low
[5] = RAM pathway blockade in budding yeast – dse1pr::URA3 reporter, 5-FOA selection, pilot screen (AID 869);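 further: 0% = DMSO wells with no growth and 100% = 10 µM 1-NA-PP1 with full growth; RAM network block rescues cells from 5-FOA so hits raise OD615 growth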; conditions: S. cerevisiae dse1pr::URA3 5-FOA growth, OD615, 2 d; at 10 µM; active compounds read high; strain carries analog-sensitive mutant Cbk1 kinase
[6] = RAM signaling pathway blockade in yeast – S. cerevisiae, Pdr1DBD-CYC8 efflux-inhibited sensitized strain, primary screen (AID 1298;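 active means RAM network inhibition above 8.4% in each of two replicates, 3 SD over the compound average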;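 further: 0% = DMSO untreated cells without growth and 100% = 10 µM 1-NA-PP1 full growth; higher means more yeast growth rescued from 5-FOA killing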); conditions: S. cerevisiae cbk1-as DSE1-URA3 strain, 5-FOA growth OD615, 2 d; at 50 µM; active compounds read high

CCOc1cc(CNC(=O)CN2C(=O)c3ccccc3S2(=O)=O)ccc1OC
inactive: growth inhibition [1] -22.6% | growth inhibition [2] -10.7% | viability increase [3] -0.6% | viability [4] 98.1% | inhibition [5] 1.69% | RAM network inhibition [6] 0.32%

CN1c2ccccc2-c2nc3ccccc3n2C1c1ccccn1 (stereo not given)
inactive: growth inhibition [1] -1.57% | growth inhibition [2] -3.9% | viability increase [3] -3.85% | viability [4] 73.8% | inhibition [5] 0.56% | RAM network inhibition [6] 4.06%

COCCCNC(=O)c1ccc(Cn2c(=O)[nH]c3ccccc3c2=O)cc1
inactive: growth inhibition [1] -10.2% | growth inhibition [2] -0.91% | viability increase [3] -5.59% | viability [4] 34.9% | inhibition [5] 1.89% | RAM network inhibition [6] 5.69%

Cc1sc(NC(=O)c2ccco2)c(C(c2cccnc2)N2CCN(c3ccc(F)cc3)CC2)c1C (stereo not given)
active: viability [4] 13.3%
inactive: growth inhibition [1] -8.72% | growth inhibition [2] 6.02% | viability increase [3] -5.73% | inhibition [5] 1.42% | RAM network inhibition [6] 7.4%

N#C/C(=C1\CCCN1)c1ccc2ccccc2n1
inactive: growth inhibition [1] 1.03% | growth inhibition [2] 3.25% | viability increase [3] -4.02% | viability [4] 94.2% | inhibition [5] 2.02% | RAM network inhibition [6] 3.18%

Cc1cc(NC(=O)CN2CCN(c3ncccn3)CC2)no1
inactive: growth inhibition [1] -7.78% | growth inhibition [2] -9.4% | viability increase [3] -1.38% | viability [4] 98.6% | inhibition [5] 0.71% | RAM network inhibition [6] 3.12%

CCOC(=O)c1ccccc1NC(=O)CC1Nc2ccccc2NC1=O (stereo not given)
inactive: growth inhibition [1] -2.62% | growth inhibition [2] -8.37% | viability increase [3] -8.1% | viability [4] 55.7% | inhibition [5] 2.19% | RAM network inhibition [6] 6.39%

Cc1ccc2c(c1)c(C)c(C)n2CC(O)Cn1nnc2ccccc21 (stereo not given)
inactive: growth inhibition [1] -9.66% | growth inhibition [2] -5.1% | viability increase [3] -5.06% | viability [4] 82.3% | inhibition [5] 0.335% | RAM network inhibition [6] 2.28%

CCOC(=O)CNC(=O)c1cn(CC)c(=O)c2cc(OC)c(OC)cc12
inactive: growth inhibition [1] -14.4% | growth inhibition [2] -5.67% | viability increase [3] -2.48% | viability [4] 103% | inhibition [5] 2.65% | RAM network inhibition [6] 2.7%

COc1ccccc1N1CCN(C2=CC(=O)CCC2)CC1
inactive: growth inhibition [1] -17.3% | growth inhibition [2] -12.2% | viability increase [3] -1.22% | viability [4] 100% | inhibition [5] 0.81% | RAM network inhibition [6] 2.91%

O=C(c1ccco1)N1CCN(C(=O)C2Cc3ccccc3CN2S(=O)(=O)c2ccc(F)cc2)CC1 (stereo not given)
inactive: growth inhibition [1] -12.6% | growth inhibition [2] -9.61% | viability increase [3] -4.67% | viability [4] 97.2% | inhibition [5] 3.29% | RAM network inhibition [6] 7.28%

CCOc1cc(C2C(C(=O)c3ccco3)=C(O)C(=O)N2CCc2ccccc2)ccc1O (stereo not given)
inactive: growth inhibition [1] -35.8% | growth inhibition [2] -4.2% | viability increase [3] -1.77% | viability [4] 97.2% | inhibition [5] 4.93% | RAM network inhibition [6] 4.16%

Cc1cccc(N(CC(=O)Nc2c(C)n(C)n(-c3ccccc3)c2=O)S(C)(=O)=O)c1C
inactive: growth inhibition [1] -16.3% | growth inhibition [2] -3.62% | viability increase [3] -1.08% | viability [4] 95.3% | inhibition [5] 1.41% | RAM network inhibition [6] 5.77%

CCCCCCn1c(SCC(=O)c2ccccc2)nc2c1c(=O)[nH]c(=O)n2C
active: growth inhibition [2] 42.6%
inactive: growth inhibition [1] -4.82% | viability increase [3] -7.17% | viability [4] 53% | inhibition [5] 2.08% | RAM network inhibition [6] 6.13%

CCN(CC)S(=O)(=O)c1ccc(NC(=O)Cn2c(=O)oc3ccccc32)cc1
inactive: growth inhibition [1] -12.3% | growth inhibition [2] -11.6% | viability increase [3] -3.33% | viability [4] 96.7% | inhibition [5] 2.38% | RAM network inhibition [6] 5.71%

O=C(NCc1ccc(N2CCCC2=O)cc1)c1cn(CCc2ccccc2)nn1
inactive: growth inhibition [1] -5.88% | growth inhibition [2] -13.3% | viability increase [3] 1.6% | viability [4] 95.1% | inhibition [5] 1.7% | RAM network inhibition [6] 7.58%

Cc1nn(CCO)c(C)c1Oc1ccccc1O
inactive: growth inhibition [1] 6.79% | growth inhibition [2] 4.62% | viability increase [3] -1.47% | viability [4] 102% | inhibition [5] 1.96% | RAM network inhibition [6] 1.86%

CCSc1nnc(NC(=O)C2CC=CCC2C(=O)O)s1 (stereo not given)
inactive: growth inhibition [1] -17.7% | growth inhibition [2] -7.56% | viability increase [3] -0.57% | viability [4] 103% | inhibition [5] 0.665% | RAM network inhibition [6] 4%

COCCNC(=O)c1cn(C)c(=O)c2cc(OC)c(OC)cc12
inactive: growth inhibition [1] -20.6% | growth inhibition [2] -7.83% | viability increase [3] -1.73% | viability [4] 95.5% | inhibition [5] 1.6% | RAM network inhibition [6] 7.53%

COc1ccc(CNc2oc(COc3ccccc3)nc2C#N)cc1
inactive: growth inhibition [1] -9.65% | growth inhibition [2] -2.3% | viability increase [3] -2.11% | viability [4] 79% | inhibition [5] 4.33% | RAM network inhibition [6] 2.19%

Source: PubChem BioAssay
